Assay results reported in ChEMBL document CHEMBL1649443, “Novel S-adenosylmethionine decarboxylase inhibitors for the treatment of human African trypanosomiasis” (Antimicrob Agents Chemother, 2009).
Active and inactive are the calls of the source.

Tests used:
[1] = Metabolic stability in rat hepatocytes assessed as intrinsic clearance up to 45 mins by LC/MS/MS analysis; format: ADME, cell-based, Liver, Hepatocyte
[2] = Protein binding in human plasma at pH 7.4 after 4 hrs; format: ADME, cell-free; details: read-out: PPB (converted)
[3] = Metabolic stability in rat liver microsomes assessed as intrinsic clearance up to 45 mins by LC/MS/MS analysis; format: ADME, Microsome
CYP2D6 = CYP2D6 (Homo sapiens, UniProt P10635); assay: (§1) Inhibition of human cytochrome P450 2D6; details: human
Sequence of CYP2D6 (P10635 whole entry): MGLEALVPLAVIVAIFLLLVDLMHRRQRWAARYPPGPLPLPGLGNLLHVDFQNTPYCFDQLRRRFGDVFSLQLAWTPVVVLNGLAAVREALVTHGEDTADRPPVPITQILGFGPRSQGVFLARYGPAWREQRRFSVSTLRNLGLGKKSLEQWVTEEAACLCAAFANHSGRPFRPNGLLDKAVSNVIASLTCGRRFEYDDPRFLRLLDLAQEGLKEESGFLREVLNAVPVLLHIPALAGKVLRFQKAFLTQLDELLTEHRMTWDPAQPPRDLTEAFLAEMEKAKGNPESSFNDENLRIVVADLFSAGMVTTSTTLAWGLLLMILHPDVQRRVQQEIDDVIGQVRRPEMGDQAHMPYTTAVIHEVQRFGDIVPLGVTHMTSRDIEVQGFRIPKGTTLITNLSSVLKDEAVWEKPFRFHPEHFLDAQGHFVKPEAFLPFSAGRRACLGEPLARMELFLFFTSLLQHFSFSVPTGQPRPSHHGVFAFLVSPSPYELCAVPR

CYP2C19 = CYP2C19 (Homo sapiens, UniProt P33261); assay: (§2) Inhibition of human cytochrome P450 2C19; details: human
Sequence of CYP2C19 (P33261 whole entry): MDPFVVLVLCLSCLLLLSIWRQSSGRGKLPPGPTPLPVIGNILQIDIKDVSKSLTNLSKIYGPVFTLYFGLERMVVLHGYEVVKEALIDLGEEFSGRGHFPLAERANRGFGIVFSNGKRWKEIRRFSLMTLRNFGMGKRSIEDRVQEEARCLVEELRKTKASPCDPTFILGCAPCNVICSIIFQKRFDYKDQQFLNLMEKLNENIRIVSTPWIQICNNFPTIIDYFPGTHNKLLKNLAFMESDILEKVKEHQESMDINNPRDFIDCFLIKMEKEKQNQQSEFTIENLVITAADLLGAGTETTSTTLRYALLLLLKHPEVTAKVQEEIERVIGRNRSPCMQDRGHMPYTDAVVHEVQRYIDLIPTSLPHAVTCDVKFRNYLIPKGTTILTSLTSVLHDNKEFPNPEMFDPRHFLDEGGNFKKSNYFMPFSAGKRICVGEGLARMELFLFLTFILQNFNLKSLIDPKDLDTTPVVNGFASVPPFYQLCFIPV

[4] = Kinetic solubility in phosphate-buffered saline at pH 7.4 after 16 to 24 hrs by UV spectrophotometry
CYP2C9 = CYP2C9 (Homo sapiens, UniProt P11712); assay: (§3) Inhibition of human cytochrome P450 2C9; details: human
Sequence of CYP2C9 (P11712 whole entry): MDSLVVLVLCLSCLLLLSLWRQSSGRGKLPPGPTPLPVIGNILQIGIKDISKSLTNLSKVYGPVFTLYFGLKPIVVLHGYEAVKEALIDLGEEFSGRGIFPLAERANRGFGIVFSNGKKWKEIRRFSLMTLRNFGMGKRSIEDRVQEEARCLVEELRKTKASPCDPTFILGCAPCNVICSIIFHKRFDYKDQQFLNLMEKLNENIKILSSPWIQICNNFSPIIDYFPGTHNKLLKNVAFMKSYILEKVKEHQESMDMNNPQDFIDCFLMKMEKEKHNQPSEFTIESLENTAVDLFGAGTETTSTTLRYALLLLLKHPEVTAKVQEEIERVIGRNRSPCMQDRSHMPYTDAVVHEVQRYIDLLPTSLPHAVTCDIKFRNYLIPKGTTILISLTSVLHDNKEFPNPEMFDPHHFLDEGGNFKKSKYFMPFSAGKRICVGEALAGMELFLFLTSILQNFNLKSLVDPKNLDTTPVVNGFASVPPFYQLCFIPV

[5] = Metabolic stability in human liver microsomes assessed as intrinsic clearance up to 45 mins by LC/MS/MS analysis; format: ADME, Microsome
[6] = Metabolic stability in human hepatocytes assessed as intrinsic clearance up to 45 mins by LC/MS/MS analysis; format: ADME, cell-based, Liver, Hepatocyte
[7] = Protein binding in mouse plasma at pH 7.4 after 4 hrs; format: ADME, cell-free; details: read-out: PPB (converted)
[8] = system: Trypanosoma brucei rhodesiense; assay: Antiparasitic activity against Trypanosoma brucei rhodesiense STIB 900 clone after 72 hrs by Alamar blue assay; format: functional, organism-based; details: STIB 900, 72 h
CYP1A2 = target: T1, CYP1A2 (Homo sapiens, UniProt P05177); assay: (§4) Inhibition of human cytochrome P450 1A2; details: human
T1 sequence (P05177 whole entry): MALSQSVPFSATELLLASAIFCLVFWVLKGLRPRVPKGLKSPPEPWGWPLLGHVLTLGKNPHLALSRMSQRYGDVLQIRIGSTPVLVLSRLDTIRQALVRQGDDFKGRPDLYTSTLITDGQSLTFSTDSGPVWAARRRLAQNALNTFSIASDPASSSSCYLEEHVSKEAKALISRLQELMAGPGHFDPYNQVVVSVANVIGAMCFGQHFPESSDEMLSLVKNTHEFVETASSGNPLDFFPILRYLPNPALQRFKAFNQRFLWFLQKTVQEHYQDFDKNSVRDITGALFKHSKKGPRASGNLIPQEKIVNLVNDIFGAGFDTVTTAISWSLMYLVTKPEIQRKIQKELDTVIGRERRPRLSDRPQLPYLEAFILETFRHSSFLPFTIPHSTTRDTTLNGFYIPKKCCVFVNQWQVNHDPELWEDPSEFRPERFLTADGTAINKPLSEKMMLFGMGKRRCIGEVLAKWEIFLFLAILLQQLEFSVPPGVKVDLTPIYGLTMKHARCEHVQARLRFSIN

CYP3A4 = CYP3A4 (Homo sapiens, UniProt P08684); assay: (§5) Inhibition of human cytochrome P450 3A4; details: human
Sequence of CYP3A4 (P08684 whole entry): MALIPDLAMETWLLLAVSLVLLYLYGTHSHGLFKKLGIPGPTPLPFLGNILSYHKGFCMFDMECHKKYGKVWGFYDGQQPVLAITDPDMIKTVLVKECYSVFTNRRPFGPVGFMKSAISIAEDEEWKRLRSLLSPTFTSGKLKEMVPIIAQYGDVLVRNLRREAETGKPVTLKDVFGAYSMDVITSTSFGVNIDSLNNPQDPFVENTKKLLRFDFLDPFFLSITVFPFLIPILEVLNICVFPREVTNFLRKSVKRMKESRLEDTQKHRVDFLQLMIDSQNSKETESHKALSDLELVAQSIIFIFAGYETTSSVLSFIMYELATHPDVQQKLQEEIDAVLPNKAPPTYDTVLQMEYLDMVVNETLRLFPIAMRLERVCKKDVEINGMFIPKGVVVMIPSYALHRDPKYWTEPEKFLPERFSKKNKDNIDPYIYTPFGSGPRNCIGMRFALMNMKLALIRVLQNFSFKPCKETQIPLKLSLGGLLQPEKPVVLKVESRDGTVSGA

Rattus norvegicus [9] = assay: Volume of distribution at steady state in rat at 3 mg/kg, iv; format: ADME, organism-based; parameters: dose 3 mg/kg, route intravenous; details: in vivo
[10] = system: Trypanosoma brucei brucei; assay: Antiparasitic activity against Trypanosoma brucei brucei LAB 110 EATRO infected in mouse assessed as parasitemia cure incidence at 50 mg/kg/day, ip administered on 1st day of infection and measured through day 40 post infection
[11] = Cmax in mouse brain at 50 mg/kg, ip administered as single dose; format: ADME, organism-based; parameters: dose 50 mg/kg, route intraperitoneal
[12] = Half life in rat at 10 mg/kg, po; format: ADME, organism-based; parameters: dose 10 mg/kg, route oral; details: in vivo
Summary of the method: (§6)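 Rat groups of six, split into two subgroups to limit blood collections, dosed i.v. or p.o. Blood sampled at 15 min, 30 min, 2 h, 4 h, 8 h and 24 h. Drug levels measured by LC-MS-MS. Two separate rat studies were run.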

[13] = AUC in rat at 3 mg/kg, iv; format: ADME, organism-based; parameters: dose 3 mg/kg, route intravenous; details: plasma
[14] = system: Trypanosoma brucei brucei; assay: Antiparasitic activity against Trypanosoma brucei brucei LAB 110 EATRO infected in mouse assessed as mean survival days at 50 mg/kg/day, ip qd for 7 days administered on 1st day of infection and measured through day 40 post infection; format: functional; details: route intraperitoneal
Summary of the method: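 Mice in groups of five, infected i.p. on day 0 with 2.5 × 10^5 T. b. brucei LAB 110 EATRO parasites; i.p. dosing began day 1. Parasitemia checked twice weekly by microscopy of at least 20 fields of wet blood smears through day 40, with animals considered cured only when clear through day 40.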

in vivo = details: mouse, brain, ip, 50 mg/kg
[15] = AUC in rat at 10 mg/kg, po; format: ADME, organism-based; parameters: dose 10 mg/kg, route oral; details: plasma; summary of the method: as §6
[16] = Permeability of the compound after 4 hrs by PAMPA assay; format: ADME; details: read-out: permeability
[17] = system: Trypanosoma brucei brucei; assay: Antiparasitic activity against Trypanosoma brucei brucei LAB 110 EATRO infected in mouse assessed as parasitemia cure incidence at 50 mg/kg/day, ip qd for 7 days administered on 1st day of infection and measured through day 40 post infection; format: functional, organism-based
[18] = Cmax in rat at 10 mg/kg, po; format: ADME, organism-based; parameters: dose 10 mg/kg, route oral; details: in vivo; summary of the method: as §6
[19] = Cmax in mouse blood at 50 mg/kg, ip administered as single dose; format: ADME, organism-based; parameters: dose 50 mg/kg, route intraperitoneal
[20] = Half life in mouse at 50 mg/kg, ip administered as single dose; format: ADME, organism-based; parameters: dose 50 mg/kg, route intraperitoneal; details: in vivo
[21] = Oral bioavailability in rat at 10 mg/kg, po; format: ADME, organism-based; details: in vivo; summary of the method: as §6
[22] = Tmax in rat at 10 mg/kg, po; format: ADME, organism-based; parameters: dose 10 mg/kg, route oral; details: in vivo; summary of the method: as §6
Rattus norvegicus [23] = assay: Half life in rat at 3 mg/kg, iv; format: ADME, organism-based; parameters: dose 3 mg/kg, route intravenous; details: in vivo
[24] = system: Trypanosoma brucei brucei; assay: Antiparasitic activity against Trypanosoma brucei brucei STIB 795 infected in mouse assessed as mean survival days at 50 mg/kg, ip qd for 4 days administered on 3rd day of infection (reference value: 6.75 days); format: functional; details: route intraperitoneal
[25] = AUC in mouse brain at 50 mg/kg, ip administered as single dose; format: ADME, organism-based; parameters: dose 50 mg/kg, route intraperitoneal
[26] = AUC in mouse blood at 50 mg/kg, ip administered as single dose; format: ADME, organism-based; parameters: dose 50 mg/kg, route intraperitoneal
[27] = system: Trypanosoma brucei brucei; assay: Antiparasitic activity against Trypanosoma brucei brucei STIB 795 infected in mouse assessed as parasitemia cure incidence at 50 mg/kg, ip qd for 4 days administered on 3rd day of infection; format: functional, organism-based; parameters: dose 50 mg/kg
[28] = system: Trypanosoma brucei brucei; assay: Antiparasitic activity against Trypanosoma brucei brucei LAB 110 EATRO infected in mouse assessed as mean survival days at 50 mg/kg/day, ip administered on 1st day of infection and measured through day 40 post infection; details: route intraperitoneal
Cytochrome P450 2D6 = Cytochrome P450 2D6 (Homo sapiens, UniProt P10635); assay: as §1
Sequence of Cytochrome P450 2D6 (P10635 whole entry): as the sequence (P10635 whole entry) above

Cytochrome P450 2C19 = Cytochrome P450 2C19 (Homo sapiens, UniProt P33261); assay: as §2
Sequence of Cytochrome P450 2C19 (P33261 whole entry): as the sequence (P33261 whole entry) above

Cytochrome P450 2C9 = Cytochrome P450 2C9 (Homo sapiens, UniProt P11712); assay: as §3
Sequence of Cytochrome P450 2C9 (P11712 whole entry): as the sequence (P11712 whole entry) above

Cytochrome P450 1A2 = target: T2, Cytochrome P450 1A2 (Homo sapiens, UniProt P05177); assay: as §4
T2 sequence (P05177 whole entry): T1 sequence (P05177 whole entry)

Cytochrome P450 3A4 = Cytochrome P450 3A4 (Homo sapiens, UniProt P08684); assay: as §5
Sequence of Cytochrome P450 3A4 (P08684 whole entry): as the sequence (P08684 whole entry) above

## CN(C/C=C\CN)C[C@H]1O[C@@H](n2cnc3c(N)ncnc32)[C@@H](F)[C@@H]1O
[1]
  CLint scaled: < 11 mL/min/kg
[2]
  fraction unbound at 4 h: 0.678
[3]
  CLint scaled: < 11 mL/min/kg
CYP2D6
  IC50: > 5 µM
CYP2C19
  IC50: > 5 µM
[4]
  solubility kinetic: > 47 µg/mL
CYP2C9
  IC50: > 5 µM
[5]
  CLint scaled: < 4.2 mL/min/kg
[6]
  CLint scaled: < 4.2 mL/min/kg
[7]
  fraction unbound at 4 h: 0.628
[8]
  IC50: 0.319 µM
CYP1A2
  IC50: > 5 µM
CYP3A4
  IC50: > 5 µM

## Cc1nc(N)c2ncn([C@@H]3O[C@H](CN(C)C/C=C\CN)[C@@H](O)[C@H]3O)c2n1
Rattus norvegicus [9]
  Vdss: 853 L/kg
[10]
  Activity: Active
[11]
  Cmax: 660 ng/mL
[12]
  half-life: 1.53 h
[13]
  AUC: 681 ng·h/mL
[1]
  CLint scaled: < 11 mL/min/kg
[14]
  Survival: >40 days
[2]
  fraction unbound at 4 h: 0.588
In vivo
  Kp: 7.28
[3]
  CLint scaled: < 11 mL/min/kg
[15]
  AUC: 49 ng·h/mL
[16]
  Papp at 4 h: 0.22 ×10⁻⁶ cm/s
[17]
  Activity: Active
[18]
  Cmax: 39 ng/mL
[19]
  Cmax: 36900 ng/mL
[20]
  half-life: 7.43 h
[21]
  bioavailability: 2.1%
CYP2D6
  IC50: > 5 µM
CYP2C19
  IC50: > 5 µM
[22]
  Tmax: 0.25 h
[4]
  solubility kinetic: > 49 µg/mL
CYP2C9
  IC50: > 5 µM
Rattus norvegicus [23]
  t1/2: 3.17 h
[24]
  Survival: >30 days
[25]
  AUC: 1300 ng·h/mL
[5]
  CLint scaled: < 4.2 mL/min/kg
[6]
  CLint scaled: < 4.2 mL/min/kg
[7]
  fraction unbound at 4 h: 0.643
[26]
  AUC: 17900 ng·h/mL
[27]
  Activity: Active
[8]
  IC50: 0.0001 µM
CYP1A2
  IC50: > 5 µM
CYP3A4
  IC50: > 5 µM
[28]
  Survival: >40 days

## CN(C/C=C\CN)C[C@H]1O[C@@H](n2cnc3c(N)ncnc32)[C@H](F)[C@@H]1O
[11]
  Cmax: 30 ng/mL
[1]
  CLint scaled: < 11 mL/min/kg
[2]
  fraction unbound at 4 h: 0.767
In vivo
  Kp: 0.86
[3]
  CLint scaled: < 11 mL/min/kg
[19]
  Cmax: 33000 ng/mL
[20]
  half-life: 1.93 h
Cytochrome P450 2D6
  IC50: > 5 µM
Cytochrome P450 2C19
  IC50: > 5 µM
[4]
  solubility kinetic: > 47 µg/mL
Cytochrome P450 2C9
  IC50: > 5 µM
[25]
  AUC: 140 ng·h/mL
[5]
  CLint scaled: < 4.2 mL/min/kg
[6]
  CLint scaled: < 4.2 mL/min/kg
[7]
  fraction unbound at 4 h: 0.523
[26]
  AUC: 16300 ng·h/mL
[8]
  IC50: 0.172 µM
Cytochrome P450 1A2
  IC50: > 5 µM
Cytochrome P450 3A4
  IC50: > 5 µM
